Data published in ChEMBL document CHEMBL4513216, “Probing the Open Global Health Chemical Diversity Library for Multistage-Active Starting Points for Next-Generation Antimalarials” (ACS Infect Dis, 2020).

assay: Toxicity liver stage against HepG2, at 10uM; format: cell-based; design: test concentration 10 uM, cell line HepG2-A16-CD81EGFP; details: human, HepG2-A16-CD81EGFP cells; read-out: INHIBITION
How it was run: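 Uninfected HepG2-A16-CD81EGFP cells, 3 × 10^3 per well, 1536-well, plated on prespotted compound at 10 μM final, parasite-free screening media added to match infected plates; puromycin 10 μM positive, DMSO 0.5% negative; run in parallel with 48 h PbLuc assay at 37 °C, 5% CO2; viability by CellTiter-Glo luminescence, normalized to controls.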

SMILES | cytotoxicity at 10 µM [%]
Cc1cnn(CC2CN(CC(=O)Nc3c(C)nn(C)c3C)CCO2)c1 (stereo not given) | 1.08
CN(Cc1nnc2n1CCC2)S(=O)(=O)c1cc(Br)ccc1Br | 0.392
O=C(CCn1ccnc1)N1CC[C@H](Oc2cccc(F)c2)[C@@H](O)CC1 | -1.83
Cn1cc(C(=O)N2CC[C@@H]3[C@@H]2CCN3Cc2cccc(C#N)c2)cn1 | -71.3
O=C(CN1CCOCC1)Nc1cc(C(F)(F)F)ccc1-n1cccc1 | 8.32
Cc1cccc(Nc2nccnc2C2CCCN(CC(=O)N(C)C)C2)n1 (stereo not given) | -3.03
Cc1csc(C2(NC(=O)NCCN3CCOCC3)CCC2)n1 | -0.746
Cn1ncc2c1CCCC2NCc1cccc2c1OCCCO2 (stereo not given) | -9.86
COCCN1CCN(C(=O)c2ccc(COC)o2)[C@H]2CS(=O)(=O)C[C@H]21 | -6.15
CO[C@H]1C[C@@H](O)C12CCN(Cc1nc(C(F)(F)F)no1)CC2 | -4.7
NC(=O)CCCNC(=O)Cc1csc(Cc2ccccn2)n1 | -4.56
O=C1C(Sc2nc(=O)ccn2C2CC2)CCN1c1ccccc1 (stereo not given) | 1.27
CC(CO)NC(=O)Nc1ccc(S(C)(=O)=O)nc1 (stereo not given) | -10.2
Cc1ncc(C(=O)N2CCOC(C(=O)N3CCCCC3)C2)c(C)n1 (stereo not given) | 1.14
CNC(=O)Cc1ccc(NC(=O)NCC(C)c2ncc(C)s2)cc1 (stereo not given) | -14.4
NC(=O)C1CCN(C(=O)c2ccccc2OCc2ccncc2)CC1 | 1.02
Cc1ncc(C)c(N2Cc3cnn(Cc4ccc(F)cc4)c3C2)n1 | 3.3
Cc1cnc(CC2COCCN(C(=O)CN3CCCCC3)C2)cn1 (stereo not given) | -3.22
O=C1[C@H]2CN(C(=O)[C@H]3CCCO3)C[C@H]2CN1CCN1CCCC1 | -3.66
COC(=O)c1ncccc1N1CCN(C(=O)CN2CCOCC2)CC1 | 16.7
CC(NS(=O)(=O)CCc1ccccn1)c1ccccc1Br (stereo not given) | -4.74
O=C(Nc1cnccn1)[C@@H]1C[C@H]2OCC[C@H]2N(Cc2ccsc2)C1 | -2.31

SMILES | cytotoxicity at 10 µM [%]
Cc1ccc(NC2CCN(C(=O)c3c(C)nn(C)c3Cl)CC2)nn1 | -11.6
CC(C)(C)c1ccn(C2(C(=O)O)CCN(c3ccnc(N)n3)CC2)n1 | 3.63
CN(CCCc1cnn(C)c1)C(=O)C1CCOC1 (stereo not given) | -13.4
COc1ccc(-c2cc[nH]n2)cc1CNC1CCCC1 | -52.8
COc1cccc(C(C(=O)O)N2CCCN(c3ccnc(C)c3)CC2)c1 (stereo not given) | 4.98
Cc1ccc2[nH]c(=O)c(CNCCCN3CCOCC3)cc2c1 | -14.9
CC(C)NC(=O)CN1CCCNCC1 | -0.616
CN1CCC(N(CCc2ccccc2)C(=O)c2ccc(C#N)nc2)CC1 | -3.33
CCn1ncc(C(=O)NCc2ccc(C)c(OC)c2)c1C(F)(F)F | 10.2
CC(=O)N1C[C@@H](c2ccsc2)[C@@H]2CN(Cc3ccccc3C)CC[C@@H]21 | -5
N#Cc1c(N)nc2c(c1-c1cnc(N3CCCC3)nc1)COCC2 | 10.5
CCCC(=O)N1CCN(CC(O)COCC)CC1 (stereo not given) | -20.6
Cc1nc(NC(=O)NC2CC(=O)N(C(C)C)C2)nn1C(C)C (stereo not given) | -1.55
CCOc1ncccc1Cn1cc2[nH]cccc-2c1=O | 1.93
CCn1cnnc1CCNC(=O)C1COc2ccc(OC)cc2C1 (stereo not given) | -1.31
CCC(C)(C)N(C)CCOc1cccc(S(C)(=O)=O)c1 | -8.42
Cc1cc(CN(C)S(=O)(=O)N2CCCC2c2ccc(C)o2)no1 (stereo not given) | 3.33
CN1CC2(CCN(C(=O)Cc3ccc(O)c(F)c3)CC2)CC1=O | 1.87
O=c1[nH]c(NC2CCCC2)nc2nccc(-c3cccs3)c12 | -18.1
O=C(c1cscn1)N1CC[C@@H]2[C@@H]1CCN2C1CCOC1 (stereo not given in full) | 4.19
Cc1ccc(CC(=O)N2CCCCC2c2nc(C)cs2)cn1 (stereo not given) | 2.6
CC(=O)N1CCO[C@@H]2CN(S(=O)(=O)c3ccc(C)cc3)CC[C@@H]2C1 | 8.28

SMILES | cytotoxicity at 10 µM [%]
COC(=O)c1oc(CNC(C)(C)c2ccc3c(c2)OCO3)cc1C | 4.47
Cc1ncc2c(n1)CN(CCCc1nc3ccccc3o1)CC2 | 6.81
CNc1nc(C(=O)NCc2cccnc2N(C)C)cs1 | -7.57
CC(C)c1nc2c(n1C)CCN(CCCc1nc3ccccc3o1)C2 | 2.07
Cc1cccc(-c2ccc3nc(C4CCN(CC5CC5)CC4)nn3c2)c1 | -12.2
COCC(=O)N1Cc2nc3c(C)c(-c4cccs4)nn3c(O)c2C1 | -4.81
CN(Cc1cc(Br)cn1C)C(=O)Cc1cccnc1 | -4.18
O=C(NCCOc1cccc(Cl)c1Cl)N1CCC2(CC1)OCCO2 | -3.36
Cc1ccc2c(c1)CCC21CCN(C(=O)CN(C)C)CC1 | -6.25
FC(F)(F)Sc1ccccc1NCc1nc(C2CC2)no1 | 0.858
CCn1ncc(-c2cc(C(F)F)nc3sc(C(N)=O)c(N)c23)c1C | 10.3
CC(C)NC1CCc2[nH]c(=O)ccc2C1 (stereo not given) | 3.64
Cc1ccc(OCc2cccc(C(=O)N(C)C(C)CC#N)c2)cn1 (stereo not given) | 6.36
Cc1ccccc1SC1CCN(C(=O)[C@@H]2C[C@@H](N)CN2)CC1 | -7.69
Cc1cc(C(=O)N2CCN(C(=O)Cc3ccccn3)CC2)c(C)s1 | 6.18
Cc1cnc(NCc2cnn(C)c2)nc1-c1cnn(C)c1 | 52.1
CC(C)COCCC(=O)NS(=O)(=O)c1ccc(Cl)s1 | -21.6
O=C(NCc1ccccn1)[C@@H]1CCO[C@@H]2CCN(Cc3ccoc3)C[C@H]21 | 5.33
O=C(c1ccnnc1)N1CCO[C@H]2[C@@H](OCc3cccnc3)CC[C@@H]21 | 2.93
Cc1ccc(N(C)C2CCN(C(=O)c3ccsc3)CC2)nn1 | -12.1
Cc1nnc([C@@H]2CC[C@@H]3[C@@H](CCN3C3CCC3)O2)o1 | 8.19
COc1ccc(C)cc1C(C)NC(=O)Cn1ccc(=O)n(C)c1=O (stereo not given) | -1.59

SMILES | cytotoxicity at 10 µM [%]
COc1ccc2c(c1)OCC(CNC(=O)c1cc[nH]c1C)C2 (stereo not given) | 3.34
CCn1nc(C)cc1C(=O)NCc1cc(N(C)C)nc2ccccc12 | 10.6
Clc1cccnc1N1CCC(NCc2cccc3cn[nH]c23)C1 (stereo not given) | 13.7
CCCSc1nn(CCN(C)C)c2nc3sc(C)c(CC)c3c(=O)n12 | 16.4
CCn1cnnc1CCNS(=O)(=O)N1CCCC1c1ccco1 (stereo not given) | -136
CCOC(C)c1noc(CN(C)C(=O)c2ccncc2)n1 (stereo not given) | 14.5
N#CCCN(CC(F)(F)F)C(=O)c1cc(-n2cccn2)ccn1 | 8.93
Cc1ccsc1C(=O)N1CCC(c2nccn2Cc2ccncc2)CC1 | 0.535
Cc1nc(O)cc(CCNC(=O)c2ccccc2N2CCCC2)n1 | 10.4
CS(=O)(=O)c1ccc(CNC2CCCN(c3cccnn3)C2)cc1 (stereo not given) | 1.3
CCN(Cc1cccc2c1OCO2)C(=O)NC1CC1 | -9.48
O=C(CCc1ccc(Br)cc1)NCCc1nnc[nH]1 | 2.7
CC(C)C[C@H](NC(=O)Cc1csc(-c2cccc(Cl)c2)n1)C(=O)O | 3.51
CN(C)C(=O)C1CN(Cc2ccsc2)CCN(S(C)(=O)=O)C1 (stereo not given) | 14.4
Cc1noc(CN(CCO)Cc2cc(Br)ccc2F)n1 | 2.2
COc1ccc(CN2C[C@@H](CN(C)C)[C@@H](CO)C2)cc1OC | -1.19
C=C(C)COc1cccc(CNCCc2c[nH]cn2)c1 | 8.95
CCCc1nnc(N2CCN(c3ccccc3F)CC2)o1 | 5.85
COc1cc(CN2CCC3(CC2)[C@H](O)C[C@@H]3OCCO)ccc1F | -12.2
CCOc1cc(C(=O)N(C)C)ccc1NC(=O)C(C)c1ccsc1 (stereo not given) | 5.61
N#Cc1ccc(N2CCC(c3nccn3Cc3cscn3)CC2)nc1 | -7.01
c1cnc(N2CCOCC3(CN(Cc4nccs4)CCO3)C2)nc1 (stereo not given) | 1.5

SMILES | cytotoxicity at 10 µM [%]
CC(=O)N1CCC(C(=O)c2cnn(-c3ccccc3)c2N)C1 (stereo not given) | 5.54
COCCc1ncc(CN2C[C@H](C3CC3)[C@@H](N)C2)cn1 | -42
COc1ccc(NC(=O)N2CCCCC2c2ncc[nH]2)cc1 (stereo not given) | 10.4
CCOCC1CN(C(=O)c2cnoc2C)Cc2cn(C)nc21 (stereo not given) | 12.9
COC(=O)CCC(=O)NCc1cccnc1N1CCc2ccccc2C1 | -8.09
Cc1nc(C)n(C2CCCN(C(=O)Cc3csc(C(C)C)n3)C2)n1 (stereo not given) | -15.8
CC(C)c1ocnc1C(=O)N1CC(=O)Nc2cccnc21 | 1.56
Fc1ccc(Cn2ncc3c2CN(c2ncccn2)C3)cc1 | 1.5
COc1ccccc1NCC(=O)NCc1ccc(-c2ccn[nH]2)cc1 | -1.99
CSc1ncccc1C(=O)NCc1ccc(N(C)C)cc1 | 4.74
CC(C)N(CCCNC(=O)C1CCCN(C(N)=O)C1)S(C)(=O)=O (stereo not given) | -8.51
COCCN1CCC(CNC(=O)Nc2ccc(F)c(Cl)c2)C1 (stereo not given) | 2.59
COc1cc(CNCC(O)c2ccc(F)c(F)c2)cc2c1OCO2 (stereo not given) | -8.28
Cc1ccc(Sc2ccc(CN3CCC4(CCCNC4=O)C3)o2)cc1 (stereo not given) | -3.68
NC(=O)CN1CCc2c(Br)ccc(F)c2C1 | 0.892
CC(C)NC(=O)N1CCOC2(CCCN(c3ncccc3F)C2)C1 (stereo not given) | -4.45
Cc1nn(C)cc1S(=O)(=O)NC1(CN2CCOCC2)CCCCC1 | -8.27
Cc1nc(-n2cnnc2)ccc1-c1cccc2c1CCNC2 | 12.2
CC(C)(C)c1nc(CNc2ccccc2SCCC(N)=O)cs1 | 23.5
CCOCC1CN(C(=O)N2CCCC2)Cc2cnn(CC)c21 (stereo not given) | -77.5
Cc1cc(C)n(C2CN(CC(O)c3ccc(C(F)(F)F)cc3)C2)n1 (stereo not given) | -5.94
CNC(=O)c1cnc(C)nc1CCNC(=O)CCc1ccccc1 | -0.0555
